Consider 96 compounds from ChEMBL document CHEMBL4513216, “Probing the Open Global Health Chemical Diversity Library for Multistage-Active Starting Points for Next-Generation Antimalarials” (ACS Infect Dis, 2020).

A short description of the series: Toxicity liver stage against HepG2, at 10uM. Set-up: test concentration 10 uM, cell line HepG2-A16-CD81EGFP. The series is classed as cell-based. To be noted: human, HepG2-A16-CD81EGFP cells; read-out: INHIBITION
In outline:
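Uninfected HepG2-A16-CD81EGFP cells, 3 × 10^3 per well, 1536-well, plated on prespotted compound at 10 μM final, parasite-free screening media added to match infected plates; puromycin 10 μM positive, DMSO 0.5% negative; run in parallel with 48 h PbLuc assay at 37 °C, 5% CO2; viability by CellTiter-Glo luminescence, normalized to controls.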
For `COc1ccc(CNC2(Cc3cc(CC(C)C)on3)COC2)cc1`, the cytotoxicity at 10 µM was 4.71%.

Take `CCN(CC)CCNC(=O)CCc1c(C)nn(-c2ccccc2Cl)c1C`: the cytotoxicity at 10 µM was -0.61%.

In the case of `COCC(=O)N1CC2=CC(C)(C)COc3ccc(OC)c(c32)C1`, the cytotoxicity at 10 µM was -2.59%.

Consider `CC(C)[C@H](NC(=O)NC1CCS(=O)(=O)C1)C(=O)NCc1ccccc1` (stereo partly specified), for which the cytotoxicity at 10 µM stood at 7.39%.

Take `COc1c[nH]c(C(=O)N2CCN(c3ccccc3)CC2)cc1=O`: the cytotoxicity at 10 µM was 0.0868%.

On to `O=C(Nc1cccnc1-n1cc(Cl)cn1)C1CCCC1`, for which the cytotoxicity at 10 µM is -43.3%.

With `O=C1CSC(c2cccnc2)c2c(n(C3CCOCC3)[nH]c2=O)N1` (stereo unspecified), the cytotoxicity at 10 µM is -7.95%.

With `NC(=O)C1CCN(c2nc3nccc(-c4cccnc4)c3c(=O)[nH]2)CC1`, the cytotoxicity at 10 µM was found to be 12.1%.

Consider `CN(C(=O)Cn1nc(-c2ccccc2Cl)ccc1=O)C1CCS(=O)(=O)C1` (stereo unspecified), for which the cytotoxicity at 10 µM was found to be 1.96%.

For `Cc1ccc2c(ccn2CC(=O)NC[C@@H]2CCCN3CCCC[C@H]23)c1`, the cytotoxicity at 10 µM came to 0.097%.

Turning to `C=Cn1ncc(CN2CCC(c3ncc(Cl)cc3S(C)(=O)=O)CC2)c1C`, the cytotoxicity at 10 µM worked out at 6.29%.

Regarding `Cc1nn(C)c(C)c1-c1ccc(=O)n(C(C)C(=O)NC2CCCCC2)n1` (stereo unspecified), the cytotoxicity at 10 µM is 1.94%.

As for `Cc1cc(-c2cnc(N3CCN(C)CC3)nc2C(C)C)on1`, the cytotoxicity at 10 µM was -5.97%.

On to `O=C(c1cscn1)N1CCC2(COc3ncccc3S(=O)(=O)N2)C1` (stereo unspecified), for which the cytotoxicity at 10 µM was 7.22%.

As to `CCN(CC)C(=O)c1cnc(Sc2nccn2C)c(Cl)c1`, the cytotoxicity at 10 µM was -61.1%.

As for `Cn1nc(C(=O)NCc2ccc(OC3CCCCC3)nc2)ccc1=O`, the cytotoxicity at 10 µM was determined as 21.3%.

Regarding `Cc1ccc(C(=O)NC2CCN(S(C)(=O)=O)CC2)c(=O)[nH]1`, the cytotoxicity at 10 µM was 15.7%.

Consider `Cc1nc(C2NC3(CCCC3)C(=O)N2CC2CC2)cs1` (stereo unspecified), for which the cytotoxicity at 10 µM was -6.09%.

For `CCc1nc(CN(C)CC(=O)OC(C)(C)C)cs1`, the cytotoxicity at 10 µM is 3.91%.

On to `Cc1ccccc1-n1cnnc1SCC1CCCCO1` (stereo unspecified), for which the cytotoxicity at 10 µM was determined as 11.8%.

With `CCn1ccnc1CN1CCC(N(Cc2ncc(C)o2)C(C)=O)C1` (stereo unspecified), the cytotoxicity at 10 µM worked out at 11.5%.

Regarding `CN(C)C(=O)c1ccccc1NCCCOc1cccc(C#N)c1`, the cytotoxicity at 10 µM stood at 4.52%.

With `COCc1nc(C(=O)N2CCN(c3nccc(OC)n3)CC2)cs1`, the cytotoxicity at 10 µM is -7.68%.

In the case of `CCc1nnc2n1CCN(Cc1csc(-c3ccccc3)n1)C2`, the cytotoxicity at 10 µM is -6.29%.

Consider `CCN(C(=O)Cc1ccc(NC(=O)NC2CC2)cc1)c1ccccc1`, for which the cytotoxicity at 10 µM worked out at 7.84%.

As to `CCOc1ccc(C2CCCN2Cc2nnnn2C2CC2)cc1` (stereo unspecified), the cytotoxicity at 10 µM was 6.26%.

In the case of `COCCOCC(=O)NC(C#N)c1c(F)cccc1Cl` (stereo unspecified), the cytotoxicity at 10 µM is 19.6%.

Take `FC(F)CN1CCC(NCc2ccc(-n3cccn3)nc2)CC1`: the cytotoxicity at 10 µM stood at 10.6%.

Consider `Cc1nc(CNC2CCN(Cc3ccccc3)C2)sc1C` (stereo unspecified), for which the cytotoxicity at 10 µM was found to be 2.86%.

As for `O=C(CN(CC1CCC1)CC(F)(F)F)N1CCCC1`, the cytotoxicity at 10 µM came out at 1.84%.

Regarding `Cc1cc(C)cc(OCCC(=O)NC2CC(=O)N(C)C2)c1` (stereo unspecified), the cytotoxicity at 10 µM was -1.68%.

As to `CCS(=O)(=O)CC(=O)NC(C)c1ccc(F)cc1F` (stereo unspecified), the cytotoxicity at 10 µM was found to be 1.73%.

Regarding `O=C(CCOc1ccccc1F)N1CCOCC1`, the cytotoxicity at 10 µM was -4.4%.

As to `Cc1ccc(NC(=O)CSCc2cccnc2)nc1`, the cytotoxicity at 10 µM was -46.4%.

As for `c1ccc(-c2noc(C3CCN(CCCn4cncn4)CC3)n2)cc1`, the cytotoxicity at 10 µM is -14.3%.

Turning to `CCOCc1ccccc1NC(=O)NC1CCN(c2ncccn2)CC1`, the cytotoxicity at 10 µM is -4.78%.

In the case of `Cn1cc(NC(=O)c2ccccn2)cc(Cl)c1=O`, the cytotoxicity at 10 µM worked out at 7.7%.

Take `Cn1cc(-c2csc(N3CCN(C(=O)OC(C)(C)C)CC3)n2)cn1`: the cytotoxicity at 10 µM stood at 23.2%.

`CCc1nc(CC(=O)NCC(Cc2ccc(F)cc2)C(N)=O)cs1` (stereo unspecified): the cytotoxicity at 10 µM is -0.86%.

Turning to `Cc1csc(CN2C[C@@H]3CN(CC4CCOCC4)CCO[C@@H]3C2)n1`, the cytotoxicity at 10 µM is -109%.

Turning to `Cc1cccc(COC[C@@]23CCC[C@@H]2CN(C(=O)Cc2ccco2)C3)n1`, the cytotoxicity at 10 µM was -109%.

As to `COc1cc(C(C)=O)ccc1OC12CCCN(CC1)C2` (stereo unspecified), the cytotoxicity at 10 µM came to 10.2%.

For `COCCC(=O)N1CCCCC1c1ccc(F)cc1` (stereo unspecified), the cytotoxicity at 10 µM was -41.3%.

With `Cn1ccnc1C(=O)N1CCCC(Cn2cc(CO)nn2)C1` (stereo unspecified), the cytotoxicity at 10 µM was -1.88%.

As for `CCc1cc(NCCNC(C)=O)nc(N2CCCC2)n1`, the cytotoxicity at 10 µM is -6.77%.

As to `C1=CCN(c2nc(CC3CC3)nc3c2CCN(C2CCOCC2)CC3)C1`, the cytotoxicity at 10 µM came out at 0.0776%.

On to `CSc1cccc(CN2CCC(CCC(=O)Nc3ccccc3)CC2)c1`, for which the cytotoxicity at 10 µM was -2.48%.

Regarding `Cc1nc(N2CCC3(CCCNC3=O)C2)nc2c1CCCC2` (stereo unspecified), the cytotoxicity at 10 µM is -4.97%.

For `COCCCNc1ncnc2c1CCN(C(=O)CC1C=CCC1)CC2` (stereo unspecified), the cytotoxicity at 10 µM amounted to 5.97%.

With `COc1ccc([C@@H]2C[C@H](NC(C)=O)C[C@H](CCc3ccccc3)O2)cn1`, the cytotoxicity at 10 µM was -3.13%.

Turning to `Cc1noc(C)c1CN1CCCC1c1nc(-c2ccccc2)no1` (stereo unspecified), the cytotoxicity at 10 µM was -39.2%.

`CC(C)N1CCCCC1CCn1cnc2cc(C(F)(F)F)ccc2c1=O` (stereo unspecified): the cytotoxicity at 10 µM was -5.98%.

As for `CNc1cc(C(=O)N(C)Cc2cc(-c3cccs3)n[nH]2)ccn1`, the cytotoxicity at 10 µM was -9.22%.

As for `CCOc1ccc(C(C)Nc2ncnc3c2CCNC3)cc1OCC` (stereo unspecified), the cytotoxicity at 10 µM is -8.81%.

In the case of `CCCc1cc(N2CCC(NC3CCS(=O)(=O)C3)CC2)nc(C)n1` (stereo unspecified), the cytotoxicity at 10 µM was -6.65%.

Consider `Cc1ccc(CN2CCN(C3CCSCC3)CC2CCO)o1` (stereo unspecified), for which the cytotoxicity at 10 µM is -3.96%.

On to `COc1cc(C)sc1C(=O)N1CCCCC1c1ccccn1` (stereo unspecified), for which the cytotoxicity at 10 µM turned out to be 0.864%.

In the case of `COc1cc(-c2cccc3c2OC(CN)C3)cc(OC)c1OC` (stereo unspecified), the cytotoxicity at 10 µM is -42.6%.

On to `N#Cc1cccc(NC2CC(=O)N(C3Cc4ccccc4C3)C2)n1` (stereo unspecified), for which the cytotoxicity at 10 µM is -141%.

For the compound `Cc1nc(CC(=O)N(C)C2CCCN(CCc3ccccc3)C2)cs1` (stereo unspecified), the cytotoxicity at 10 µM is 3.13%.

As for `CNC(=O)[C@@H]1C[C@H](N)CN1S(=O)(=O)c1cc(Cl)cc(Cl)c1O`, the cytotoxicity at 10 µM is 1.68%.

As for `Cn1ccnc1C1CCCN(C(=O)c2cc(F)cc(F)c2)C1` (stereo unspecified), the cytotoxicity at 10 µM was 18.4%.

`CN1C[C@@H](NC(=O)c2cc(F)cc(F)c2)C[C@H]1C(=O)NCc1ncc[nH]1`: the cytotoxicity at 10 µM was -6.25%.

For `CCOc1cc(CN2CCCC2)ccc1Oc1cccc(C#N)n1`, the cytotoxicity at 10 µM was -1.83%.

On to `COCCc1noc(CN(C)c2nc(C)cc(C)n2)n1`, for which the cytotoxicity at 10 µM amounted to 0.801%.

For `CCN(CC)S(=O)(=O)N1CCC(c2nccn2Cc2ccccn2)CC1`, the cytotoxicity at 10 µM was determined as 0.136%.

Regarding `CN1C[C@H]2CNC[C@@]2(C(=O)N2CCN(c3ncccc3C#N)CC2)C1`, the cytotoxicity at 10 µM was 2.12%.

For `Cc1cnn(CC2CCCN2c2ncnc3ccsc23)c1` (stereo unspecified), the cytotoxicity at 10 µM amounted to 13.6%.

Take `Cc1nc(C)n(CC2CCCN(Cc3ccccc3C#N)C2)n1` (stereo unspecified): the cytotoxicity at 10 µM was -16.4%.

For `CC(C)(C)c1nc(CC(=O)N2CCCC(n3cncn3)C2)cs1` (stereo unspecified), the cytotoxicity at 10 µM is -11.2%.

In the case of `CC(=O)N1CCN(C(=O)NCc2cccnc2OC(C)C)CC1`, the cytotoxicity at 10 µM is -17.5%.

With `CCOc1ccc(C#N)cc1NCC(=O)NC(=O)Nc1ccccc1`, the cytotoxicity at 10 µM was -11.8%.

Take `CCc1ccc(C(N)c2cccc(S(C)(=O)=O)c2)cc1` (stereo unspecified): the cytotoxicity at 10 µM is -10.9%.

`Cc1ccc(CCC(=O)N2CCCC(c3cc(C(N)=O)[nH]n3)C2)cc1` (stereo unspecified): the cytotoxicity at 10 µM was -4.33%.

Consider `Cc1nccn1-c1cc(CNC(=O)CCNC(=O)C2CCCC2)ccn1`, for which the cytotoxicity at 10 µM is -2.06%.

Take `COc1cccc(OCCNC(=O)CN2CCN(C)CC2C)c1` (stereo unspecified): the cytotoxicity at 10 µM is -2.5%.

Consider `CC(c1nc(C2CC2)no1)N1CCN(CCOCC(F)(F)F)CC1` (stereo unspecified), for which the cytotoxicity at 10 µM was -8.6%.

Take `COCCNC(=O)C1(c2ccccc2C)CCOCC1`: the cytotoxicity at 10 µM was -9.04%.

As to `Cc1nc(-c2ccsc2)ccc1C(=O)NCCN1CCOCC1`, the cytotoxicity at 10 µM was -10.2%.

Take `CCn1ccnc1CN1CCN(Cc2ccc(C#N)cc2)CC1`: the cytotoxicity at 10 µM was -9.62%.

On to `CC(C)c1nc2n(n1)CC(NCc1nnnn1C1CC1)CC2` (stereo unspecified), for which the cytotoxicity at 10 µM was -1.4%.

With `CC(NC(=O)COc1ccc(F)cc1)c1nnc2n1CCCCC2` (stereo unspecified), the cytotoxicity at 10 µM is -8.99%.

As for `CCc1n[nH]c(C2CN(CCc3cccs3)CCO2)n1` (stereo unspecified), the cytotoxicity at 10 µM worked out at 3.83%.

For the compound `COc1cccc(CN2CCC(c3cc(O)nc(C)n3)C2)c1` (stereo unspecified), the cytotoxicity at 10 µM was -0.542%.

`c1cc(CN2CCO[C@H]3[C@H](OCCN4CCCC4)CC[C@@H]32)co1`: the cytotoxicity at 10 µM came to 6.49%.

Consider `O=C1C[C@H]2[C@@H](CCN2C(=O)c2ccc[nH]2)N1CCN1CCCC1`, for which the cytotoxicity at 10 µM was -4.28%.

With `COCc1n[nH]c2c1CN(Cc1ccccn1)C2`, the cytotoxicity at 10 µM was -102%.

For the compound `CN(C)CCN1CCOCC2(CCCN(C(=O)c3cccn3C)C2)C1` (stereo unspecified), the cytotoxicity at 10 µM came out at 4.87%.

Turning to `Cc1nc(C)n(CC2CN(Cc3cccs3)Cc3nccn3C2)n1` (stereo unspecified), the cytotoxicity at 10 µM is -133%.

In the case of `Cn1nc(COCC2CC2)c2c1CCN(Cc1cccs1)C2`, the cytotoxicity at 10 µM is -101%.

`O=C(Nc1cccnc1)[C@H]1CN(Cc2ccccn2)C[C@H]2OCC[C@@H]12`: the cytotoxicity at 10 µM is -107%.

On to `FC1(F)CCN(Cc2ccccn2)CC12CCN(c1ncccn1)C2` (stereo unspecified), for which the cytotoxicity at 10 µM is -95.8%.

Consider `O=C(NC[C@]12COC[C@H]1CN(Cc1nccs1)C2)c1cscn1`, for which the cytotoxicity at 10 µM was -1.11%.

On to `COc1cccc(C2c3c(n[nH]c3C)N=C3COC(=O)C32)c1O` (stereo unspecified), for which the cytotoxicity at 10 µM was found to be 65.8%.

In the case of `Cc1ccc(-n2cccn2)cc1S(=O)(=O)N1C[C@H]2CC[C@@H](C1)N(C)C2`, the cytotoxicity at 10 µM was found to be 1.62%.

As to `Cn1nc(C2CCCC2)c(-c2ccc3c(c2)OCO3)c1N`, the cytotoxicity at 10 µM was -51.5%.
